Calls of active or inactive are those of the source. The rule behind the calls is not given here.
How the values were obtained:
Plasmodium falciparum [1] = assay: Inhibition of gametogenesis after 1 hrs in Plasmodium falciparum 3D7 at 10 uM in emergence medium; type: functional, organism-based
Method in brief: (§1)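 Mature 3D7 gametocytes incubated 1 h with inhibitor or an equal volume of DMSO, then pelleted. Gametogenesis triggered by adding an equal volume of emergence medium (xanthurenic acid, pH 8.2, RT). Scored on Giemsa-stained thin smears before and 15 min after the stimulus (emergence), and by bright-field observation of exflagellation centers 15–30 min after the stimulus.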

Plasmodium falciparum [2] = assay: Inhibition of exflagellation after 1 hrs in Plasmodium falciparum 3D7 at 10 uM in emergence medium; type: functional, organism-based; method in brief: as §1
Plasmodium falciparum [3] = assay: Inhibition of Pfs230 processing after 1 hrs in Plasmodium falciparum 3D7 at 10 uM in emergence medium; type: functional, organism-based
Method in brief: (§2)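 Mature stage V 3D7 gametocytes preincubated 1 h at 37°C in complete RPMI 1640 with inhibitor or DMSO (saponin 0.001% present or absent during this incubation). Cells then pelleted and resuspended in an equal volume of emergence medium (10 µM xanthurenic acid, glucose, NaCl, 8 mM Tris-Cl pH 8.2) at RT. Medium harvested after 1 h and clarified by centrifugation. Readout: immunoblot with Pfs230 region A (aa 304–378) antibodies, scoring 47-kDa and 35-kDa fragments.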

Plasmodium falciparum [4] = assay: Inhibition of Pfs230 processing after 1 hrs in Plasmodium falciparum 3D7 at 100 uM in emergence medium; type: functional, organism-based; method in brief: as §2
Plasmodium falciparum [5] = assay: Inhibition of Pfs230 processing after 1 hrs in Plasmodium falciparum 3D7 at 10 uM in emergence medium with 0.001% saponin; type: functional, organism-based; method in brief: as §2
Plasmodium falciparum [6] = assay: Gametocyte morphology as exflagellation after 15-30 min in Plasmodium falciparum 3D7 at 100 uM for 1hr in emergence medium; type: functional, organism-based
Plasmodium falciparum [7] = assay: Inhibition of oocyst production after 7 days in Anopheles stephensi SxK Nij fed human serum infected with Plasmodium falciparum NF54 stage V gametocyte at 100 uM for 1 hr; type: functional
Method in brief: (§3)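 Isolate NF54 stage V gametocytes treated for stated times with 100 µM inhibitor or DMSO, pelleted onto packed erythrocytes in normal human serum with active complement, membrane-fed (39°C) to Anopheles stephensi SxK Nij for 10 min; mosquitoes kept 7 days at 26°C. Midguts mercurochrome-stained, oocysts counted, 16 to 20 mosquitoes per feeding; geometric mean oocysts per midgut versus control; Kruskal-Wallis.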

Plasmodium falciparum [8] = assay: Inhibition of oocyst production after 7 days in Anopheles stephensi SxK Nij fed human serum infected with Plasmodium falciparum NF54 stage V gametocyte at 100 uM for 30 min; type: functional; method in brief: as §3
Plasmodium falciparum [9] = assay: Inhibition of oocyst production after 7 days in Anopheles stephensi SxK Nij fed human serum infected with Plasmodium falciparum NF54 stage V gametocyte at 100 uM for 15 min; type: functional; method in brief: as §3
Plasmodium falciparum [10] = assay: Inhibition of oocyst production after 7 days in Anopheles stephensi SxK Nij fed human serum infected with Plasmodium falciparum 3D7 stage V gametocyte at 10 uM for 1 hr; type: functional, organism-based
Method in brief: (§4)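 Strain 3D7 stage V gametocyte cultures treated 1 h with inhibitor or DMSO, 0.3 ml pelleted onto 150 µl packed erythrocytes, supernatant replaced by 120 µl normal human serum with active complement; membrane feeder at 39°C, mosquitoes gorge 10 min, kept 7 days at 26°C, >80% humidity. Midguts mercurochrome-stained, oocysts counted; geometric mean per midgut versus DMSO control gives percent reduction; Kruskal-Wallis.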

Plasmodium falciparum [11] = assay: Inhibition at day 7 of Plasmodium falciparum 3D7 oocyst production in human serum at 100 uM for 1 hrs prior to feeding Anopheles stephensi SxK Nij; type: functional; conditions: 3D7, Serum; method in brief: as §4
Plasmodium falciparum [12] = assay: Inhibition of gametogenesis after 1 hrs in Plasmodium falciparum 3D7 at 100 uM in emergence medium; type: functional, organism-based

**Q.** Which Activity (Plasmodium falciparum [1]) does the source give for `CC(C)C[C@H](NC(=O)C(CCc1ccccc1)NC(=O)CF)C(=O)NC(=O)N1CCOCC1` (some centres not stated) here?
**A.** inactive

**Q.** And the Activity (Plasmodium falciparum [2])?
**A.** inactive

**Q.** What about the Activity (Plasmodium falciparum [3]) of the same compound?
**A.** inactive

**Q.** And the Activity (Plasmodium falciparum [4])?
**A.** inactive

**Q.** What about the Activity (Plasmodium falciparum [5]) of the same compound?
**A.** Active

**Q.** Which results are given for `CCOC(=O)[C@H]1O[C@@H]1C(=O)N[C@@H](CC(C)C)C(=O)NCCC(C)C` [ALOXISTATIN]?
**A.** Activity (Plasmodium falciparum [6]): inactive; inhibition at 100 µM (Plasmodium falciparum [7]): 100%; inhibition at 100 µM (Plasmodium falciparum [8]): 98%; inhibition at 100 µM (Plasmodium falciparum [9]): 79%; Activity (Plasmodium falciparum [10]): inactive; inhibition at 100 µM (Plasmodium falciparum [11]): 81%; Activity (Plasmodium falciparum [12]): inactive
